Screens (PubChem)
PGC1a acetyl inh: inhibitors of PGC1a acetylation signal, primary screen, cell-based, U2OS, AlphaScreen, inhibitor mode; AlphaScreen anti-acetyl-lysine; with virally co-expressed GCN5 acetyltransferase; 350,000 tested, 0.17% active; inhibition, % at 15.6 µM; AID 651687, 2012;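 active means every replicate shows inhibition of at least 40%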;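 further: 0% = neutral control wells and 100% = positive control wells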
Cneo AK release: Cryptococcus neoformans cell lysis inducers, primary screen, AK release luminescence, single concentration; lysis activity, % at 15 µM; C. neoformans lysis, adenylate kinase release luminescence, 4 h; normalised: neutral wells 0, clomiphene wells 100; 360,000 tested, 0.2% active;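 active means mean lysis activity across replicates of at least 80%, whatever share of replicates individually reach that level; inactive means mean lysis activity below 80%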
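Test system: log-phase Cryptococcus neoformans yeast cells. Input: 5 × 10^6 yeast cells/mL. Medium: fresh YPD growth medium. Doses: single dose. Incubation: static 4 h at 37 °C with compound, 1 h detection. Measured by: luminescent adenylate kinase detection reagent. Read-out: signal increase indicating cell lysis. Benchmarks: Clomiphene.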
SIRT5 inh: SIRT5 desuccinylase inhibitors, primary screen, biochemical, fluorescence imaging, single point, set 5 | inhibition, % at 15 µM | NAD-dependent protein deacylase sirtuin-5, mitochondrial (Homo sapiens), Q9NXA8 | 330,000 tested, 1.1% active | Purified SirT5, succinyl-peptide AMC, trypsin-coupled fluorescence; in the data active means inhibition above about 15%
Target sequence (Q9NXA8 whole entry, looked up): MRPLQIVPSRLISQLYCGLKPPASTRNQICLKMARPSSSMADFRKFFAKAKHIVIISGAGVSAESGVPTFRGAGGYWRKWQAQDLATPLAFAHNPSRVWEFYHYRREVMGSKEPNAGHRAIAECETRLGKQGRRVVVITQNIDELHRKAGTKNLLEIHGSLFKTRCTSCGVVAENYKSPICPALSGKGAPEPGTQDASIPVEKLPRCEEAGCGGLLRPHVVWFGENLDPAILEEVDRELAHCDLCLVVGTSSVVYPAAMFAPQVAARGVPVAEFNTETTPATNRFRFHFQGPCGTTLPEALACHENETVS
Ecoli rRNA inh: reduced GFP signal of wild-type E. coli, primary screen, bacterial rRNA inhibitor project, GFP/RFP fluorescence, OD600, single point. GFP signal change (wild-type ribosome), % (test concentration not listed). 350,000 tested, 1.6% active. E. coli WT GFP vs humanized-ribosome RFP mutants, 24 h; active compounds read low; DMSO median 0, no signal -100;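 active means significant combined selectivity score with lowered wild-type GFP, culture density cut under 30%, mutant RFP and density less affected; inactive means any of these conditions unmet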
C2C12 statin: suppressors of statin myotoxicity in C2C12 myotubes, primary screen, cell-based, single point, plate reader; AID 602340, 2012; rescue of ATP level, % at 7.49 µM; 330,000 tested, 0.78% active; C2C12 myotubes + simvastatin, ATP luminescence, 48 h; scaled: DMSO 0, geranylgeraniol control 100;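 active means mean ATP rescue above about 67%, or every replicate alone reaching that limit, limit read from the data, passing the limit was not always enough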;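 further: myotubes were challenged with 10 µM simvastatin during compound exposure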
S100A4 inh HTS: inhibitors of S100A4-myosin IIA peptide binding, primary screen, biochemical, fluorescence polarization, TAMRA-MyoIIA peptide; Protein S100-A4 (Homo sapiens), P26447; inhibition, % at 10.7 µM; 360,000 tested, 0.14% active;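 active means mean inhibition of at least 70% across replicates, with every replicate also reaching that level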
Target sequence (P26447 whole entry, looked up): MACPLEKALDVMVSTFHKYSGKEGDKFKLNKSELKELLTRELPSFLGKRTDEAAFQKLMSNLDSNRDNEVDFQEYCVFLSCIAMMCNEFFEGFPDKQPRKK
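Material: S100A4 monomer protein | Medium: HEPES pH 7.2 with CaCl2, KCl, NaCl, DTT, Triton | Reagent: Labelled myosin peptide probe, 5 nM | Doses: One dose per compound | Times: 5 min incubation before reading | Benchmarks: Neutral control DMSO, positive control TFP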
Active calls of the source: *; nt = no result given. Compounds with a hit are over-represented: about 3% of the library has one in this group of screens.

SMILES | PGC1a acetyl inh | Cneo AK release | SIRT5 inh | Ecoli rRNA inh | C2C12 statin | S100A4 inh HTS
O=C(Nc1cccc(F)c1)N1C[C@H]2[C@@H](c3ccccc31)[C@H](CO)N2C(=O)Cc1ccccc1 | -10.3 | -3.2 | 2.5 | -41.4 | 9.3 | -0.1
COc1ccc2c3c([nH]c2c1)[C@@H](CO)N(C(=O)Cc1ccccc1)CC31CN(C(=O)Cc2ccccc2)C1 | 0.7 | nt | -2.7 | -2.2 | nt | 2.0
COc1ccc(C(=O)c2cn[nH]c2-c2cc(C)ccc2O)cc1 | nt | -1.0 | 1.4 | -16.1* | 11.9 | 0.1
Cc1noc(C)c1COc1ccc(C(=O)N2CCN(S(=O)(=O)c3ccccc3)CC2)cc1 | -12.3 | 0.6 | 1.4 | -12.3 | 4.5 | -0.4
CCCn1cnc2cc(NCc3cccc(OC)c3O)ccc21 | nt | 0.0 | nt | nt | 4.8 | nt
CC(=O)Nc1ccc(-c2csc(Nc3cc(C)ccn3)n2)cc1 | 7.3 | -1.0 | -1.0 | -47.8* | 12.2 | 2.4
C[C@H]1CN([C@@H](C)CO)C(=O)c2cccc(NS(C)(=O)=O)c2O[C@H]1CN(C)Cc1ccccc1 | -2.3 | -1.3 | 15.1* | 1.1 | 27.3 | 2.4
O=C(CCN1CCCCC1)NCC[C@H]1CC[C@H](NC(=O)Cc2cccnc2)[C@H](CO)O1 | 5.2 | -4.8 | 0.0 | 5.1 | 10.5 | 2.0
COc1ccc2cc3c(N)nn(C(=O)Cc4c[nH]c5ccccc45)c3nc2c1 | nt | nt | -3.0 | -33.4* | nt | -20.8
CCOc1ncccc1C(=O)NCc1cccc(OC)c1 | 17.9 | 0.7 | nt | nt | 3.8 | nt
C[C@H]1CN([C@@H](C)CO)C(=O)c2cccc(NC(=O)NC3CCCCC3)c2O[C@H]1CN(C)Cc1ccc(C(=O)O)cc1 | 2.9 | -1.5 | 2.7 | 2.7 | -0.8 | 29.8
O=C(CSc1n[nH]c(=O)n1C1CC1)Nc1ccc(Cl)c(Cl)c1 | -8.9 | -3.1 | -3.7 | -20.4* | -2.2 | -1.6
C[C@H](CO)N1C[C@H](C)[C@H](CN(C)C(=O)c2ccccn2)Oc2ncc(C#Cc3ccccn3)cc2C1=O | 2.3 | 0.5 | 0.3 | 8.4 | 4.5 | 8.4
CC(=O)N1CCN(C(=O)c2oc3ccccc3c2C)CC1 | nt | -1.0 | -4.0 | 11.7 | nt | -1.3
O=C(CCCCC(=O)NN=Cc1ccccc1O)NN=Cc1ccccc1O | 0.2 | 0.7 | 5.5 | -13.8 | 105.7* | -5.9
CC1CCN(C(=O)c2cc3nc(-c4ccccc4)cc(-c4ccccc4)n3n2)CC1 | 6.4 | 0.2 | nt | nt | 83.1* | nt
CCOc1ccccc1N1CCN(C(=O)c2ccc3[nH]c4c(c3c2)CCCC4)CC1 | nt | 2.9 | -3.9 | -26.8* | 17.0 | 0.3
COc1ccc(-c2csc(C(NC(C)=O)c3cccc(OC)c3)n2)cc1 (stereo not drawn) | -2.3 | -0.3 | nt | 8.9 | 43.8 | -2.8
C[C@@H]1CN([C@H](C)CO)C(=O)c2cccc(NC(=O)c3ccc(-c4nccs4)cc3)c2O[C@H]1CN(C)CC1CCCCC1 | 6.4 | 5.9 | 1.5 | 1.6 | -7.7 | -5.9
C[C@@H]1CN([C@H](C)CO)C(=O)Cc2cc(NS(=O)(=O)c3ccc(Cl)cc3)ccc2O[C@@H]1CN(C)Cc1ccc2c(c1)OCO2 | -13.5 | 43.0 | 7.9 | -16.6 | 55.4 | -5.3
C[C@@H]1CN([C@H](C)CO)C(=O)c2cc(NC(=O)Nc3ccccc3)ccc2O[C@@H]1CN(C)Cc1ccccc1 | -1.9 | -5.6 | 17.8* | 0.9 | 16.5 | 7.7
COc1ccc(C(C(=O)NC2CCCCC2)n2c(=O)c(-c3ccco3)nc3ccccc32)cc1 (stereo not drawn) | nt | nt | 3.0 | 6.7 | nt | -9.1
CCN(c1ccccc1)S(=O)(=O)c1ccc(Cl)c(NC(=O)CSc2n[nH]c(N)n2)c1 | nt | nt | -4.2 | -19.5* | nt | -11.5
